Experimental data pooled from the literature.
Medium: plasma

| Structure (SMILES) | system | conditions | quantity | value |
| --- | --- | --- | --- | --- |
| COc1ccc([C@@H](O)c2cc(-c3ncnc4cc(N5CCOCC5)ccc34)c(F)cc2Cl)nn1 | human | oral, 200 mg, single dose, patients | AUC(0-t) | 6790 ng·h/mL |
| CC(C)n1c(Nc2cccnc2)nc2cnc(Nc3ccc(N4CCN(C)CC4)cc3)nc21 | male human | oral, 150 mg | AUC(0-inf) | 1390 ng·h/mL |
| CNC(=O)n1ccc2cc(Oc3ccnc(NC(=O)c4ccc(C5CCN(CCO)CC5)cc4)c3)c(OCCOC)cc21 | human | oral, 35 mg, single dose, healthy volunteers | AUC(0-inf) | 93.4 ng·h/mL |
| Cn1cc(Nc2nc(N)nc(-c3cccc(-n4ccc5cc(C6CC6)cc(F)c5c4=O)c3CO)n2)cn1 | human | oral, 900 mg, single dose, fasted, suspension | AUC(0-t) | 64100 ng·h/mL |
| CC(=O)N[C@H]1CC[C@H](NC(=O)CN2CCN(c3nncc(-c4ccc(C)cc4)n3)CC2)CC1 | female human | oral, 100 mg, single dose, fasted, healthy volunteers | AUC(0-inf) | 6500 ng·h/mL |
| CC[C@H](C)CCCCC(=O)N[C@@H](CCN)C(=O)N[C@H](C(=O)N[C@@H](CCN)C(=O)N[C@H]1CCNC(=O)[C@H]([C@@H](C)O)NC(=O)[C@H](CCN)NC(=O)[C@H](CCN)NC(=O)[C@H](CC(C)C)NC(=O)[C@@H](Cc2ccccc2)NC(=O)[C@H](CCN)NC1=O)[C@@H](C)O | human | intravenous, 0.75 mg/kg, single dose, infusion | AUC(0-inf) | 20500 ng·h/mL |
| C[C@H](O)C(=O)C1=Nc2c(nc(N)[nH]c2=O)NC1 | human | oral, 20 mg/kg, single dose, healthy volunteers | AUC(0-t) | 5.29 ng·h/mL |
| NC(=S)NN=Cc1ncccc1N | human | oral, 150 mg | AUC(0-t) | 990 ng·h/mL |
| Cl.[2H]C([2H])([2H])CC(=O)c1cnc(NC(=O)C2CC2)cc1Nc1cccc(-c2ncn(C([2H])([2H])[2H])n2)c1OC | human | oral, 20 mg, multiple doses, once daily, steady state | AUC | 1100 ng·h/mL |
| NS(=O)(=O)OC[C@@H]1C[C@@H](n2ccc3c(N[C@H]4CCc5ccccc54)ncnc32)C[C@@H]1O | human | intravenous, 15 mg/m², patients | AUC(0-t) | 780 ng·h/mL |
| CN1CC[C@@H](c2c(O)cc(O)c3c(=O)cc(-c4ccc(C(F)(F)F)cc4Cl)oc23)[C@@H]1CO | human | oral, 50 mg, patients | AUC(0-t) | 1430 ng·h/mL |
| Cc1ccc(C(=O)Nc2ccc(CN3CCN(C)CC3)c(C(F)(F)F)c2)cc1C#Cc1cnc2[nH]ncc2c1 | human | oral, 20 mg, single dose, healthy volunteers | AUC(0-t) | 105 ng·h/mL |
